Published values collected from several papers.
Lines come from different studies, so protocols differ. pEC50: −log10 of the molar value.
Observed: cell growth or viability

SMILES | cell line | test | conditions | quantity | result
COc1ccc(NC(=O)NCc2cn(Cc3ccccc3C)nn2)cc1 | NCI-H1299 | CCK-8 | 50 µM, 72 h | viability | 68.9%
Cc1n[nH]c2ccc3nc(-c4ccc(C(=O)NCCN(C)C)cc4F)c4c(c3c12)CCCC4 | 22Rv1 | – | 72 h | GI50 | 0.556 µM
COc1ccc(NC(=O)Nc2cccc(-c3cn(Cc4ccccc4C)nn3)c2)cc1 | NCI-H1299 | CCK-8 | 50 µM, 72 h | viability | 125%
O=C(Nc1ccc(Cl)cc1)Nc1cccc(-c2cn(Cc3cccc(Cl)c3)nn2)c1 | NCI-H1299 | CCK-8 | 50 µM, 72 h | viability | 104%
CCc1nc(C(N)=O)c(Nc2ccc(N3CCC(N4CCN(C)CC4)CC3)c(OC)c2)nc1NC1CCOCC1 | 22Rv1 | – | 72 h | GI50 | 1.52 µM
COc1ccc(NC(=O)Nc2cccc(-c3cn(Cc4cccc(Cl)c4)nn3)c2)cc1 | NCI-H1299 | CCK-8 | 50 µM, 72 h | viability | 134%
CN(C)CCNC(=O)c1ccc(-c2nc3ccc4[nH]ncc4c3c3c2CCCCC3)c(F)c1 | 22Rv1 | – | 72 h | GI50 | 2.13 µM
C=C(NC(=O)C(=C)NC(=O)c1csc(C2=N[C@@H]3c4csc(n4)[C@H]4NC(=O)c5csc(n5)[C@H]([C@](C)(O)[C@@H](C)O)NC(=O)[C@H]5CSC(=N5)/C(=C/C)NC(=O)[C@H]([C@@H](C)O)NC(=O)c5csc(n5)[C@]3(CC2)NC(=O)[C@H](C)NC(=O)C(=C)NC(=O)[C@H](C)NC(=O)[C@H]([C@@H](C)CC)N[C@@H]2C=Cc3c([C@H](C)O)cc(nc3[C@H]2O)C(=O)O[C@@H]4C)n1)C(N)=O | PC3-TxR | – | – | pEC50 | < 4.52
O=C(Nc1ccc(Cl)cc1)Nc1ccc(-c2cn(Cc3cccc(Cl)c3)nn2)cc1 | NCI-H1299 | CCK-8 | 50 µM, 72 h | viability | 82.8%
Cc1ncsc1-c1ccc(CNC(=O)[C@@H]2C[C@@H](O)CN2C(=O)[C@@H](NC(=O)COCCOCCOCCNC(=O)C[C@@H]2N=C(c3ccc(Cl)cc3)c3c(sc(C)c3C)-n3c(C)nnc32)C(C)(C)C)cc1 | 22Rv1 | MTT | 6 days | IC90 | 1.85 µM
O=C(NCc1cn(Cc2ccc(Cl)cc2)nn1)Nc1ccc(Cl)cc1 | NCI-H1299 | CCK-8 | 50 µM, 72 h | viability | 82.3%
CN(C)CCNC(=O)c1ccc(-c2nc3ccc4[nH]ncc4c3c3c2CCCC3)cc1 | 22Rv1 | – | 72 h | GI50 | 1.8 µM
O=C(NCc1cn(Cc2cccc(Cl)c2)nn1)Nc1ccc(Cl)cc1 | NCI-H1299 | CCK-8 | 50 µM, 72 h | viability | 91.6%
Cc1ccccc1Cn1cc(-c2cccc(NC(=O)Nc3ccc(F)cc3)c2)nn1 | NCI-H1299 | CCK-8 | 50 µM, 72 h | viability | 114%
O=C(Nc1cccc(-c2cn(Cc3ccc(Br)cc3)nn2)c1)Nc1ccccc1Br | NCI-H1299 | CCK-8 | 50 µM, 72 h | viability | 108%
COc1ccc(NC(=O)Nc2cccc(-c3cn(Cc4ccc(Cl)cc4)nn3)c2)cc1 | NCI-H1299 | CCK-8 | 50 µM, 72 h | viability | 156%
Cc1n[nH]c2ccc3nc(-c4ccc(C(=O)NCCN(C)C)cc4F)c4c(c3c12)CCCCC4 | 22Rv1 | – | 72 h | GI50 | 4.62 µM
